Converted amounts (≈) assume the structure as drawn.
How the values were obtained:
Type in all cases: functional
PBMC [1] = assay: Inhibition of LPS-induced IL1-beta release in human PBMC at 10 uM […]
In short: (§1)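 Test compound at a single concentration of 10. Stimulation: LPS for 24 h (TNF-α, IL-1β), PHA for 24 h (IFN-γ), concanavalin A for 48 h (IL-4). Cytokines released were measured by ELISA. Inhibition is given as percent of untreated control.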

Haemophilus influenzae = assay: Antibacterial activity against Haemophilus influenzae
[2] = system: Staphylococcus epidermidis; assay: Antibacterial activity against Staphylococcus epidermidis
Cutibacterium acnes = assay: Antibacterial activity against Propionibacterium acnes
PBMC [3] = assay: Inhibition of LPS-induced TNFalpha release in human PBMC at 10 uM relative to Dexamethasone; in short: as §1
PBMC [4] = assay: Inhibition of PHA-induced IFN-gamma release in human PBMC at 10 uM relative to Dexamethasone; in short: as §1
Bacillus subtilis = assay: Antibacterial activity against Bacillus subtilis
Staphylococcus aureus = assay: Antibacterial activity against Staphylococcus aureus
PBMC [5] = assay: Inhibition of concanavalin A-induced IL4 release in human PBMC at 10 uM relative to Dexamethasone; in short: as §1

Cc1ccc(B(OC(=O)c2ncccc2O)c2ccc(C)c(Cl)c2)cc1Cl
inhibition at 10 µM (PBMC [1]): 99%
MIC (Haemophilus influenzae): > 64 mg/L
MIC [2]: 0.5 mg/L (≈ 1.25 µM)
MIC (Cutibacterium acnes): 0.3 mg/L (≈ 0.75 µM)
inhibition at 10 µM (PBMC [3]): 100%
inhibition at 10 µM (PBMC [4]): -20%
MIC (Bacillus subtilis): 1 mg/L (≈ 2.5 µM)
MIC (Staphylococcus aureus): 1 mg/L (≈ 2.5 µM)
inhibition at 10 µM (PBMC [5]): -21%

O=C(OB(c1cccnc1)c1cccc(Cl)c1)c1ncccc1O
MIC (Haemophilus influenzae): 32 mg/L (≈ 94.5 µM)
MIC [2]: 32 mg/L (≈ 94.5 µM)
MIC (Staphylococcus aureus): 16 mg/L (≈ 47.3 µM)

O=C(OB(c1ccc(Cl)cc1)c1ccc(Cl)cc1)c1ncccc1O
MIC (Haemophilus influenzae): 16 mg/L (≈ 43 µM)
MIC [2]: 1 mg/L (≈ 2.69 µM)
MIC (Cutibacterium acnes): 1 mg/L (≈ 2.69 µM)
MIC (Bacillus subtilis): 1 mg/L (≈ 2.69 µM)
MIC (Staphylococcus aureus): 4 mg/L (≈ 10.8 µM)

O=C(OB(c1cccc(Cl)c1)c1cccc(Cl)c1)c1ncccc1O
MIC (Haemophilus influenzae): 16 mg/L (≈ 43 µM)
MIC [2]: 8 mg/L (≈ 21.5 µM)
MIC (Cutibacterium acnes): 10 mg/L (≈ 26.9 µM)
MIC (Bacillus subtilis): 16 mg/L (≈ 43 µM)
MIC (Staphylococcus aureus): ≤ 0.125 mg/L

Cc1ccc(B(CCc2ccccc2)OC(=O)c2ncccc2O)cc1Cl
MIC (Haemophilus influenzae): > 64 mg/L
MIC [2]: 1 mg/L (≈ 2.63 µM)
MIC (Cutibacterium acnes): 1 mg/L (≈ 2.63 µM)
MIC (Bacillus subtilis): 1 mg/L (≈ 2.63 µM)
MIC (Staphylococcus aureus): 0.5 mg/L (≈ 1.32 µM)

Cc1ccc(B(OC(=O)c2ccccn2)c2ccc(C)c(Cl)c2)cc1Cl
MIC [2]: > 64 mg/L
MIC (Staphylococcus aureus): 0.5 mg/L (≈ 1.3 µM)

CSc1cccc(B(OC(=O)c2ncccc2O)c2cccc(Cl)c2)c1
MIC (Haemophilus influenzae): > 64 mg/L
MIC [2]: 8 mg/L (≈ 20.9 µM)
MIC (Cutibacterium acnes): 3 mg/L (≈ 7.82 µM)
MIC (Bacillus subtilis): 4 mg/L (≈ 10.4 µM)
MIC (Staphylococcus aureus): 8 mg/L (≈ 20.9 µM)

Cc1ccc(B(OC(=O)c2ncccc2C(=O)c2ccccc2)c2ccc(C)c(Cl)c2)cc1Cl
MIC (Haemophilus influenzae): > 64 mg/L
MIC [2]: 32 mg/L (≈ 65.5 µM)
MIC (Cutibacterium acnes): 30 mg/L (≈ 61.5 µM)
MIC (Bacillus subtilis): 64 mg/L (≈ 131 µM)
MIC (Staphylococcus aureus): 0.5 mg/L (≈ 1.02 µM)

CN(C)c1ccc(B(OC(=O)c2ncccc2O)c2ccc(N(C)C)c(Cl)c2)cc1Cl
MIC (Haemophilus influenzae): > 64 mg/L
MIC [2]: 32 mg/L (≈ 69.8 µM)
MIC (Bacillus subtilis): 64 mg/L (≈ 140 µM)
MIC (Staphylococcus aureus): 32 mg/L (≈ 69.8 µM)

Cc1ccc(B(OC(=O)c2cc(C(=O)O)ccn2)c2ccc(C)c(Cl)c2)cc1Cl
MIC [2]: 4 mg/L (≈ 9.34 µM)
MIC (Cutibacterium acnes): 3 mg/L (≈ 7.01 µM)
MIC (Staphylococcus aureus): 2 mg/L (≈ 4.67 µM)

Cc1ccc(B(OC(=O)c2ncccc2N)c2ccc(C)c(Cl)c2)cc1Cl
MIC (Haemophilus influenzae): > 64 mg/L
MIC [2]: > 64 mg/L
MIC (Cutibacterium acnes): 1 mg/L (≈ 2.51 µM)
MIC (Bacillus subtilis): 2 mg/L (≈ 5.01 µM)
MIC (Staphylococcus aureus): > 64 mg/L

CCOc1ccc(B(OC(=O)c2ncccc2O)c2ccc(OCC)c(Cl)c2)cc1Cl
MIC (Haemophilus influenzae): > 64 mg/L
MIC [2]: 2 mg/L (≈ 4.35 µM)
MIC (Cutibacterium acnes): 1 mg/L (≈ 2.17 µM)
MIC (Bacillus subtilis): 2 mg/L (≈ 4.35 µM)
MIC (Staphylococcus aureus): 2 mg/L (≈ 4.35 µM)

O=C(OB(c1ccc(F)c(Cl)c1)c1ccc(F)c(Cl)c1)c1ncccc1O
MIC (Haemophilus influenzae): 4 mg/L (≈ 9.8 µM)
MIC [2]: 8 mg/L (≈ 19.6 µM)
MIC (Cutibacterium acnes): 3 mg/L (≈ 7.35 µM)
MIC (Bacillus subtilis): 8 mg/L (≈ 19.6 µM)
MIC (Staphylococcus aureus): 1 mg/L (≈ 2.45 µM)

Cc1ccccc1B(OC(=O)c1ncccc1O)c1cccc(Cl)c1
MIC (Haemophilus influenzae): > 64 mg/L
MIC [2]: 8 mg/L (≈ 22.8 µM)
MIC (Cutibacterium acnes): 3 mg/L (≈ 8.53 µM)
MIC (Bacillus subtilis): 4 mg/L (≈ 11.4 µM)
MIC (Staphylococcus aureus): 8 mg/L (≈ 22.8 µM)

Cc1ccc(B(OC(=O)c2ccc(C(=O)O)cn2)c2ccc(C)c(Cl)c2)cc1Cl
inhibition at 10 µM (PBMC [1]): 80%
MIC (Haemophilus influenzae): 8 mg/L (≈ 18.7 µM)
MIC [2]: 8 mg/L (≈ 18.7 µM)
MIC (Cutibacterium acnes): 3 mg/L (≈ 7.01 µM)
inhibition at 10 µM (PBMC [3]): 100%
inhibition at 10 µM (PBMC [4]): 24%
MIC (Bacillus subtilis): 8 mg/L (≈ 18.7 µM)
MIC (Staphylococcus aureus): 0.5 mg/L (≈ 1.17 µM)
inhibition at 10 µM (PBMC [5]): 9%

Cc1ccc(B(OC(=O)c2ncccc2C(=O)O)c2ccc(C)c(Cl)c2)cc1Cl
MIC (Haemophilus influenzae): 8 mg/L (≈ 18.7 µM)
MIC [2]: 4 mg/L (≈ 9.34 µM)
MIC (Cutibacterium acnes): 3 mg/L (≈ 7.01 µM)
MIC (Bacillus subtilis): 8 mg/L (≈ 18.7 µM)
MIC (Staphylococcus aureus): 0.125 mg/L (≈ 0.292 µM)

Cc1cc(Cl)ccc1B(OC(=O)c1ncccc1O)c1ccc(Cl)cc1C
inhibition at 10 µM (PBMC [1]): 103%
MIC (Haemophilus influenzae): 16 mg/L (≈ 40 µM)
MIC [2]: 2 mg/L (≈ 5 µM)
MIC (Cutibacterium acnes): 0.3 mg/L (≈ 0.75 µM)
inhibition at 10 µM (PBMC [3]): 101%
inhibition at 10 µM (PBMC [4]): 15%
MIC (Bacillus subtilis): 0.5 mg/L (≈ 1.25 µM)
MIC (Staphylococcus aureus): 4 mg/L (≈ 10 µM)
inhibition at 10 µM (PBMC [5]): 57%

CC(=O)Oc1cccnc1C(=O)OB(c1ccc(C)c(Cl)c1)c1ccc(C)c(Cl)c1
inhibition at 10 µM (PBMC [1]): -49%
MIC (Haemophilus influenzae): > 64 mg/L
MIC [2]: 1 mg/L (≈ 2.26 µM)
MIC (Cutibacterium acnes): 1 mg/L (≈ 2.26 µM)
inhibition at 10 µM (PBMC [3]): 101%
MIC (Bacillus subtilis): 0.5 mg/L (≈ 1.13 µM)
MIC (Staphylococcus aureus): 2 mg/L (≈ 4.52 µM)

O=C(OB(c1ccc(Cl)cc1)c1ccc(Cl)nc1)c1ncccc1O
MIC (Haemophilus influenzae): 32 mg/L (≈ 85.8 µM)
MIC [2]: 32 mg/L (≈ 85.8 µM)
MIC (Staphylococcus aureus): 32 mg/L (≈ 85.8 µM)

O=C(OB(c1ccsc1)c1cccc(Cl)c1)c1ncccc1O
MIC (Haemophilus influenzae): 32 mg/L (≈ 93.1 µM)
MIC [2]: 32 mg/L (≈ 93.1 µM)
MIC (Cutibacterium acnes): 10 mg/L (≈ 29.1 µM)
MIC (Bacillus subtilis): 16 mg/L (≈ 46.6 µM)
MIC (Staphylococcus aureus): 32 mg/L (≈ 93.1 µM)

O=C(OB(c1cccc(F)c1)c1cccc(F)c1)c1ncccc1O
MIC (Haemophilus influenzae): > 64 mg/L
MIC [2]: > 64 mg/L
MIC (Cutibacterium acnes): > 100 mg/L
MIC (Bacillus subtilis): > 64 mg/L
MIC (Staphylococcus aureus): > 64 mg/L

O=C(OB(c1ccc(Cl)cc1)c1cccnc1)c1ncccc1O
MIC (Haemophilus influenzae): 16 mg/L (≈ 47.3 µM)
MIC [2]: 32 mg/L (≈ 94.5 µM)
MIC (Staphylococcus aureus): 64 mg/L (≈ 189 µM)

Cc1ccc(B(OC(=O)c2ncccc2O)c2ccc(C)c(Cl)c2)cc1
MIC (Haemophilus influenzae): > 64 mg/L
MIC [2]: 2 mg/L (≈ 5.47 µM)
MIC (Cutibacterium acnes): 3 mg/L (≈ 8.21 µM)
MIC (Bacillus subtilis): 2 mg/L (≈ 5.47 µM)
MIC (Staphylococcus aureus): 4 mg/L (≈ 10.9 µM)

CC[C@H]1OC(=O)[C@H](C)[C@@H](O[C@H]2C[C@@](C)(OC)[C@@H](O)[C@H](C)O2)[C@H](C)[C@@H](O[C@@H]2O[C@H](C)C[C@H](N(C)C)[C@H]2O)[C@](C)(O)C[C@@H](C)C(=O)[C@H](C)[C@@H](O)[C@]1(C)O [ERYTHROMYCIN]
inhibition at 10 µM (PBMC [1]): -32%
MIC (Haemophilus influenzae): 4 mg/L (≈ 5.45 µM)
MIC [2]: 0.15 mg/L (≈ 0.204 µM)
MIC (Cutibacterium acnes): 0.1 mg/L (≈ 0.136 µM)
inhibition at 10 µM (PBMC [3]): 22%
MIC (Bacillus subtilis): 0.1 mg/L (≈ 0.136 µM)
MIC (Staphylococcus aureus): 0.5 mg/L (≈ 0.681 µM)
